These results are taken from ChEMBL document CHEMBL1221376, “Identification and optimization of novel 2-(4-oxo-2-aryl-quinazolin-3(4H)-yl)acetamide vasopressin V3 (V1b) receptor antagonists” (Bioorg Med Chem Lett, 2010).

For orientation: IC50 means the concentration that inhibits the measured activity by half. Lower therefore signals higher potency. As usually defined, the inhibition is the percentage by which the read-out fell short of the control. Low readings indicate a weak effect, high ones a strong effect.

The target of assay [1] is T1, Vasopressin V1b receptor (Homo sapiens, UniProt P47901).
T1 sequence (P47901 whole entry): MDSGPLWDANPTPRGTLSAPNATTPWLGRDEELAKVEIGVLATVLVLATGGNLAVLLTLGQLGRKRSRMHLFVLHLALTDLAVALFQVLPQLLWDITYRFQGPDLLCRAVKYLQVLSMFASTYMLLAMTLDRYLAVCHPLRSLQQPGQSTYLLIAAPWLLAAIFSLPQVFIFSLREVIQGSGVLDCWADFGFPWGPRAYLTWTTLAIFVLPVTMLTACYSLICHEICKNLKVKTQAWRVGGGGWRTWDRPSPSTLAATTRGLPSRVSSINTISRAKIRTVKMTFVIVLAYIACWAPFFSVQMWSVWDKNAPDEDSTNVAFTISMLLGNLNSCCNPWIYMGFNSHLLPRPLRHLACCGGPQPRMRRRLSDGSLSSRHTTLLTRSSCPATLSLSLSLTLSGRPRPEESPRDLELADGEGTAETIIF
The assay is described as follows: Displacement of [3H]AVP from human vasopresin3 receptor expressed in CHO cells. The assay is classed as cell-based. The method, boiled down: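 Whole-cell binding on CHO cells stably expressing human V3 (V1b) receptor, grown at 37 °C with 5% CO2. Cells seeded at 30,000 per well, cultured overnight at 37 °C, then washed twice with PBS. Serially diluted compounds plus 5 nM [3H]-AVP (final) in PBS with 10 mM MgCl2, 0.1% BSA and 1% DMSO, 30 min at room temperature. Washed, air dried, scintillation counted.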
A general note: Loss of bound radioactivity is the signal in a displacement assay; it reports binding, not function.

Assay [2] addresses T2, Vasopressin V1b receptor (Rattus norvegicus, UniProt P48974).
T2 sequence (P48974 whole entry): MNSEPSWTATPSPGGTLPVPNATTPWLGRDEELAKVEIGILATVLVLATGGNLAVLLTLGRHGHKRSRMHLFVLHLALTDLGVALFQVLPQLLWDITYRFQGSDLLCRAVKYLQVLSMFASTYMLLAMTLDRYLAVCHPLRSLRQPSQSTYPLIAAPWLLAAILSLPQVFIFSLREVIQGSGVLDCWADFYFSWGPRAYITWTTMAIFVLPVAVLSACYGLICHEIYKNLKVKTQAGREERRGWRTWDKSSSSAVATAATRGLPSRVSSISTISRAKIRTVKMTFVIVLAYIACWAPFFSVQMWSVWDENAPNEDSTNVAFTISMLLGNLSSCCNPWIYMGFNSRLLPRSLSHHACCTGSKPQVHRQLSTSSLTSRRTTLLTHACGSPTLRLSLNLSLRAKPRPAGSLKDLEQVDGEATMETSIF
As to the kind of experiment: Displacement of [3H]AVP from rat vasopressin V3 receptor.

The target of assay [3] is Vasopressin V1a receptor (Homo sapiens) (UniProt P37288). As to the kind of experiment: Displacement of [3H]AVP from human vasopressin V1a receptor at 5 uM. The method in brief:
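Membrane binding using membranes from CHO cells stably expressing human V1a receptor, with 5 nM [3H]-AVP (final) and test compound in 50 mM Tris–HCl pH 7.4, 5 mM MgCl2, 1 mg/mL BSA and 0.5% DMSO. Incubated 60 min at room temperature, then rapid filtration over polyethylenimine-soaked GF/B filters. Filters washed with ice-cold Tris–HCl, dried 30 min at 55 °C, scintillation counted.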

The next assay has as its target Vasopressin V2 receptor (Homo sapiens, UniProt P30518). The assay is described as follows: Displacement of [3H]AVP from human vasopressin V2 receptor.
The next assay deals with T3, Oxytocin receptor (Homo sapiens, UniProt P30559).
T3 sequence (P30559 whole entry): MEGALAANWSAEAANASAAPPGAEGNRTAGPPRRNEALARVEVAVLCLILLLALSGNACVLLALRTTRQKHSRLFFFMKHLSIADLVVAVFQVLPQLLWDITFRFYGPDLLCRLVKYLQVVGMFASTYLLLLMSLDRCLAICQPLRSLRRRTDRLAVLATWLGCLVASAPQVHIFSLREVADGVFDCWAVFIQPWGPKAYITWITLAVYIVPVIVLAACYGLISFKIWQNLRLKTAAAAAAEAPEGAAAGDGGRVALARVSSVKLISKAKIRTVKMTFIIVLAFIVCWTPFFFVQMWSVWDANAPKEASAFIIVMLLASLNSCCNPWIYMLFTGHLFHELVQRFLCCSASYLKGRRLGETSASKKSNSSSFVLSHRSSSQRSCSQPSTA
The assay is described as follows: Displacement of [3H]oxytocin from human oxytocin receptor.

Chain of Vasopressin V1a receptor (Homo sapiens) (P37288 whole entry, looked up): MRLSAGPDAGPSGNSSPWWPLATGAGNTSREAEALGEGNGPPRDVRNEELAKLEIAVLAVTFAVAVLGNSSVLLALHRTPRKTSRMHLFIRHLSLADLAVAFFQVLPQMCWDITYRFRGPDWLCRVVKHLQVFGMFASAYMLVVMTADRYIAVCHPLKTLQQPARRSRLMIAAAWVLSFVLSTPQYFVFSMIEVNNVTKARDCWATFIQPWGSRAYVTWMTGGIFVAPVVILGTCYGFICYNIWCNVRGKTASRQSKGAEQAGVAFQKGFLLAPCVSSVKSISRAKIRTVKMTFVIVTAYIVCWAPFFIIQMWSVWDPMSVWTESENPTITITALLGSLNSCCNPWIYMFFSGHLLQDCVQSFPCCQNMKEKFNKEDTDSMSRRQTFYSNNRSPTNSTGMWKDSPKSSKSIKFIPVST
Chain of Vasopressin V2 receptor (P30518 whole entry): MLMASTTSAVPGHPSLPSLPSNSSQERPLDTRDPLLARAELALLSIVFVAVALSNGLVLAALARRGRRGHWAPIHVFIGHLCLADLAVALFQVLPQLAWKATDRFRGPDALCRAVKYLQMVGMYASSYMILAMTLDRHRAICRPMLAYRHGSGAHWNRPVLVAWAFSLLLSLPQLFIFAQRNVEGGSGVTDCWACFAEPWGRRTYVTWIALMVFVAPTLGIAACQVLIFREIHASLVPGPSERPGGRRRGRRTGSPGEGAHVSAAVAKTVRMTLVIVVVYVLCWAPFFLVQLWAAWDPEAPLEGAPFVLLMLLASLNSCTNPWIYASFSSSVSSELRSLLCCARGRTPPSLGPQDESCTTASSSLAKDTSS

`NCCOc1ccc2nc(-c3ccccc3)n(CC(=O)NCC3CC3)c(=O)c2c1` registered a half-maximal inhibitory concentration (IC50) on Vasopressin V1b receptor [1] of 4 µM. This lies in the single-digit micromolar range.
On the same count and under the same terms, to `CC(C)C[C@H](N)COc1ccc2nc(-c3ccccc3)n(CC(=O)NCC3CC3)c(=O)c2c1` belongs 2.1 µM; to `CC(C)C[C@@H](COc1ccc2nc(-c3ccccc3)n(CC(=O)NCC3CC3)c(=O)c2c1)NC(=O)[C@@H](N)Cc1ccc(O)cc1`, 0.2 µM.
The same measure, in the same setting: the figure for `COC1CCN(CCCOc2ccc3nc(-c4ccccc4)n(CC(=O)NCC4CC4)c(=O)c3c2)CC1` is 0.71 µM.
On the same count and under the same terms, to `NCCCCCCOc1ccc2nc(-c3ccccc3)n(CC(=O)NCC3CC3)c(=O)c2c1` belongs more than 100 µM; to `NCC(=O)NCCOc1ccc2nc(-c3ccccc3)n(CC(=O)NCC3CC3)c(=O)c2c1`, 30.5 µM; to `O=C(CCc1ccc(O)cc1)NCCOc1ccc2nc(-c3ccccc3)n(CC(=O)NCC3CC3)c(=O)c2c1`, more than 100 µM.
For the molecule `CN1CCN(CCCOc2ccc3nc(-c4ccccc4)n(CC(=O)NCC4CC4)c(=O)c3c2)CC1`, the IC50 on Vasopressin V1b receptor [1] amounted to 1.7 µM. That is a single-digit micromolar value.
Still for that read-out and setting: to `O=C(Cn1c(-c2ccccc2)nc2ccc(O)cc2c1=O)NCC1CC1` belongs more than 100 µM; to `O=C(Cn1c(-c2ccccc2)nc2ccc(OCCCN3CCCC3)cc2c1=O)NCC1CC1`, 1.8 µM.
On the same count and under the same terms, the figure for `CCN(CC)CCCOc1ccc2nc(-c3ccccc3)n(CC(=O)NCC3CC3)c(=O)c2c1` is 3.8 µM; for `CN1CCN(CCCCOc2ccc3nc(-c4ccccc4)n(CC(=O)NCC4CC4)c(=O)c3c2)CC1` it is 4.8 µM.
Still for that read-out and setting: to `CN1CCN(CCOc2ccc3nc(-c4ccccc4)n(CC(=O)NCC4CC4)c(=O)c3c2)CC1` belongs 22 µM; to `O=C(Cn1c(-c2ccccc2)nc2ccc(OCCCN3CCCCCC3)cc2c1=O)NCC1CC1`, 0.34 µM; to `CC(C)C[C@@H](COc1ccc2nc(-c3ccccc3)n(CC(=O)NCC3CC3)c(=O)c2c1)NC(=O)CN`, 5.1 µM.
On Vasopressin V1b receptor [1], `O=C(Cn1c(-c2ccccc2)nc2ccc(OCCCN3CCC(O)CC3)cc2c1=O)NCC1CC1` gave a half-inhibitory concentration (IC50) of 1.1 µM.
On to `O=C(Cn1c(-c2ccccc2)nc2ccc(OCCCN3CCNCC3)cc2c1=O)NCC1CC1`, for which the IC50 at Vasopressin V1b receptor [1] was determined as 25.8 µM.
Still for that read-out and setting: the figure for `NCCCCCOc1ccc2nc(-c3ccccc3)n(CC(=O)NCC3CC3)c(=O)c2c1` is more than 30 µM; for `NCCCOc1ccc2nc(-c3ccccc3)n(CC(=O)NCC3CC3)c(=O)c2c1` it is 3.6 µM.
The same measure, in the same setting: the figure for `CNCCCOc1ccc2nc(-c3ccccc3)n(CC(=O)NCC3CC3)c(=O)c2c1` is 7.6 µM; for `NCCCCOc1ccc2nc(-c3ccccc3)n(CC(=O)NCC3CC3)c(=O)c2c1` it is more than 30 µM.
Turning to `O=C(Cn1c(-c2ccccc2)nc2ccc(OCCCN3CCOCC3)cc2c1=O)NCC1CC1`, the IC50 at Vasopressin V1b receptor [1] was 0.12 µM; at Vasopressin V1b receptor [2], 210 nM; at Vasopressin V2 receptor, more than 100 µM; on Oxytocin receptor it was more than 100 µM. In assay [3], this molecule registered an inhibition of 6%.
In the case of `O=C(Cn1c(-c2ccccc2)nc2ccc(OCCCN3CCCCC3)cc2c1=O)NCC1CC1`, on Vasopressin V1b receptor [1], the half-maximal inhibitory concentration (IC50) was found to be 0.31 µM.
